Laboratory results published in ChEMBL document CHEMBL1125727 (J Med Chem, 1991).
pIC50: −log10 of the molar value.

Test system: CHO-AA8
Experiment: Compound was evaluated for in vitro cytotoxicities against Chinese hamster ovary derived AA8 cell lines.
Assay type: functional, cell-based
Conditions: Cricetulus griseus
Procedure, shortened: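 AA8 cells kept in exponential growth in Alpha MEM with 10% fetal calf serum. Log-phase cultures in 96-well plates, drug exposure 18 h, ended by three washes with fresh medium, then 72 h further growth. Cell density read by methylene blue staining. IC50 is the nominal concentration reducing cell density to 50% of control, with eight controls per plate.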

Row | Compound | pIC50
1 | CCN(CCCl)c1ccc(CCCNC(=O)c2ccc(NCCCc3ccc(N(CC)CCCl)cc3)c3cc4ccccc4nc23)cc1 | 5.82
2 | CCN(CCCl)c1ccc(SCCNC(=O)c2ccc(NCCSc3ccc(N(CC)CCCl)cc3)c3cc4ccccc4nc23)cc1 | 5.03
3 | CN(C)CCNC(=O)c1ccc(NCCCc2ccc(N(CCCl)CCCl)cc2)c2cc3ccccc3nc12 | 6.68
4 | COc1cc(NS(C)(=O)=O)ccc1Nc1ccc(C(=O)NCCCc2ccc(N(CCCl)CCCl)cc2)c2nc3ccccc3cc12 | < 2.40

Test system: P388
Experiment: Percentage increase in lifespan of drug-related tumor bearing animals when heated at the optimal dose and tested in murine leukemia P388 cell lines.
Assay type: functional, cell-based
Conditions: Mus musculus
Procedure, shortened: (§1)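 Mice inoculated intraperitoneally with 10⁶ P388 leukemia cells. Single drug dose on day 1 in 0.1 or 0.2 mL of 30% v/v ethanol/water. Optimal dose given in mg/kg. ILS is the percentage increase in lifespan at the optimal dose, with values above 20% taken as significant.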

Row | Compound | ILS [%]
5 | CCN(CCCl)c1ccc(CCCNC(=O)c2ccc(NCCCc3ccc(N(CC)CCCl)cc3)c3cc4ccccc4nc23)cc1 | 25
6 | COc1cc(NS(C)(=O)=O)ccc1Nc1ccc(C(=O)NCCCc2ccc(N(CCCl)CCCl)cc2)c2nc3ccccc3cc12 | 26
7 | O=C(O)CCCc1ccc(N(CCCl)CCCl)cc1 [CHLORAMBUCIL] | 37

Test system: UV4
Experiment: Hypersensitivity factor obtained from in vitro cytotoxicities against Chinese hamster ovary derived AA8 / UV4 cell lines
Assay type: functional, cell-based
Conditions: Cricetulus griseus
Procedure, shortened: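 HF = IC50(AA8)/IC50(UV4). Both lines kept in Alpha MEM with 10% fetal calf serum and exposed to drug for 18 h, then washed three times and grown 72 h more. Density read by methylene blue. Each IC50 is the nominal concentration giving 50% of control density, with eight controls per plate.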

Row | Compound | HF
8 | CCN(CCCl)c1ccc(CCCNC(=O)c2ccc(NCCCc3ccc(N(CC)CCCl)cc3)c3cc4ccccc4nc23)cc1 | 5.4
9 | CCN(CCCl)c1ccc(SCCNC(=O)c2ccc(NCCSc3ccc(N(CC)CCCl)cc3)c3cc4ccccc4nc23)cc1 | 7.4
10 | CN(C)CCNC(=O)c1ccc(NCCCc2ccc(N(CCCl)CCCl)cc2)c2cc3ccccc3nc12 | 19
11 | COc1cc(NS(C)(=O)=O)ccc1Nc1ccc(C(=O)NCCCc2ccc(N(CCCl)CCCl)cc2)c2nc3ccccc3cc12 | > 50
12 | O=C(O)CCCc1ccc(N(CCCl)CCCl)cc1 [CHLORAMBUCIL] | 58

Test system: P388
Experiment: In vitro cytotoxicity against murine leukemia P388 cell line.
Assay type: functional, cell-based
Conditions: Mus musculus
Procedure, shortened: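 P388 cells kept in exponential growth in RPMI 1640 with 10% fetal calf serum. Log-phase cultures in 96-well plates with drug present throughout 72 h growth. Final density read by a modified MTT method. IC50 is the nominal concentration reducing cell density to 50% of control, with eight controls per plate.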

Row | Compound | pIC50
13 | CCN(CCCl)c1ccc(CCCNC(=O)c2ccc(NCCCc3ccc(N(CC)CCCl)cc3)c3cc4ccccc4nc23)cc1 | 6.54
14 | CCN(CCCl)c1ccc(SCCNC(=O)c2ccc(NCCSc3ccc(N(CC)CCCl)cc3)c3cc4ccccc4nc23)cc1 | 6.26
15 | CN(C)CCNC(=O)c1ccc(NCCCc2ccc(N(CCCl)CCCl)cc2)c2cc3ccccc3nc12 | 7.22
16 | COc1cc(NS(C)(=O)=O)ccc1Nc1ccc(C(=O)NCCCc2ccc(N(CCCl)CCCl)cc2)c2nc3ccccc3cc12 | 6.74

Test system: P388
Experiment: Optimal dose administered as a single dose by intraperitoneal inoculation of 10 X E6 murine leukemia P388 cell lines.
Assay type: functional, cell-based
Conditions: Mus musculus
Procedure, shortened: as §1

Row | Compound | OD [mg/kg]
17 | CCN(CCCl)c1ccc(CCCNC(=O)c2ccc(NCCCc3ccc(N(CC)CCCl)cc3)c3cc4ccccc4nc23)cc1 | 45
18 | CN(C)CCNC(=O)c1ccc(NCCCc2ccc(N(CCCl)CCCl)cc2)c2cc3ccccc3nc12 | 13.3
19 | COc1cc(NS(C)(=O)=O)ccc1Nc1ccc(C(=O)NCCCc2ccc(N(CCCl)CCCl)cc2)c2nc3ccccc3cc12 | 65
20 | O=C(O)CCCc1ccc(N(CCCl)CCCl)cc1 [CHLORAMBUCIL] | 225
